Measurements reported in ChEMBL document CHEMBL1137710, “Synthesis and in vitro antitumor activity of new quinoxaline derivatives” (2009).

Experiments:
Format in all cases: functional
NCI-H460 [1] = experiment: Anticancer activity against human NCI-H460 cells assessed as cell growth at 100 uM after 48 hrs by sulforhodamine B assay; conditions: NCI-H460, 48 h, read-out: Activity
MCF7 [2] = experiment: Anticancer activity against human MCF7 cells assessed as cell growth at 100 uM after 48 hrs by sulforhodamine B assay; conditions: MCF7, 48 h, read-out: Activity
SF-268 [3] = experiment: Anticancer activity against human SF268 cells assessed as cell growth at 100 uM after 48 hrs by sulforhodamine B assay; conditions: SF-268, 48 h, read-out: Activity
HOP-62 = experiment: Growth inhibition of human HOP62 cells after 48 hrs by sulforhodamine B assay; conditions: HOP-62, 48 h
How it was run: (§1)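 NCI 60-human-tumor-cell-line panel, with compounds tested over a 5-log dose range. Values are taken from dose-response curves as log10 molar concentrations: GI50 is 50% net growth inhibition, TGI is total growth inhibition, and LC50 is 50% net cell death.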

NCI-H322M = experiment: Growth inhibition of human NCI-H322M cells after 48 hrs by sulforhodamine B assay; how it was run: as §1
NCI-H460 [4] = experiment: Growth inhibition of human NCI-H460 cells after 48 hrs by sulforhodamine B assay; conditions: NCI-H460, 48 h; how it was run: as §1
NCI-H522 = experiment: Growth inhibition of human NCI-H522 cells after 48 hrs by sulforhodamine B assay; conditions: NCI-H522, 48 h; how it was run: as §1
COLO 205 = experiment: Growth inhibition of human COLO205 cells after 48 hrs by sulforhodamine B assay; conditions: COLO 205, 48 h; how it was run: as §1
KM12 = experiment: Growth inhibition of human KM12 cells after 48 hrs by sulforhodamine B assay; conditions: KM12, 48 h; how it was run: as §1
SF-268 [5] = experiment: Growth inhibition of human SF268 cells after 48 hrs by sulforhodamine B assay; conditions: SF-268, 48 h; how it was run: as §1
SF-295 = experiment: Growth inhibition of human SF295 cells after 48 hrs by sulforhodamine B assay; conditions: SF-295, 48 h; how it was run: as §1
SNB-19 = experiment: Growth inhibition of human SNB19 cells after 48 hrs by sulforhodamine B assay; conditions: SNB-19, 48 h
How it was run: (§2)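 Run in the NCI 60-human-tumour-cell-line panel, tested over a 5-log dose range. Dose–response curves gave three values per cell line, each as a log10 molar concentration: GI50 (50% inhibition of net cell growth), TGI (total inhibition of net growth) and LC50 (50% net cell death). The mean graph midpoint is the arithmetic mean over all lines, with insensitive lines entered at the highest concentration tested.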

U-251 = experiment: Growth inhibition of human U251 cells after 48 hrs by sulforhodamine B assay; conditions: U-251, 48 h; how it was run: as §2
SK-MEL-5 = experiment: Growth inhibition of human SK-MEL-5 cells after 48 hrs by sulforhodamine B assay; conditions: SK-MEL-5, 48 h; how it was run: as §1
UACC-257 = experiment: Growth inhibition of human UACC257 cells after 48 hrs by sulforhodamine B assay; conditions: UACC-257, 48 h; how it was run: as §2
IGROV-1 = experiment: Growth inhibition of human IGROV1 cells after 48 hrs by sulforhodamine B assay; conditions: IGROV-1, 48 h; how it was run: as §1
OVCAR-3 = experiment: Growth inhibition of human OVCAR-3 cells after 48 hrs by sulforhodamine B assay; conditions: OVCAR-3, 48 h; how it was run: as §1
OVCAR-5 = experiment: Growth inhibition of human OVCAR5 cells after 48 hrs by sulforhodamine B assay; conditions: OVCAR-5, 48 h; how it was run: as §1
OVCAR-8 = experiment: Growth inhibition of human OVCAR8 cells after 48 hrs by sulforhodamine B assay; conditions: OVCAR-8, 48 h; how it was run: as §1
SK-OV-3 = experiment: Growth inhibition of human SKOV3 cells after 48 hrs by sulforhodamine B assay; conditions: SK-OV-3, 48 h; how it was run: as §1
786-0 = experiment: Growth inhibition of human 786-0 cells after 48 hrs by sulforhodamine B assay; conditions: 786-0, 48 h; how it was run: as §1
CAKI-1 = experiment: Growth inhibition of human Caki1 cells after 48 hrs by sulforhodamine B assay; conditions: CAKI-1, 48 h; how it was run: as §1
TK-10 = experiment: Growth inhibition of human TK10 cells after 48 hrs by sulforhodamine B assay; conditions: TK-10, 48 h; how it was run: as §2
UO-31 = experiment: Growth inhibition of human UO31 cells after 48 hrs by sulforhodamine B assay; conditions: UO-31, 48 h; how it was run: as §2
PC-3 = experiment: Growth inhibition of human PC3 cells after 48 hrs by sulforhodamine B assay; conditions: PC-3, 48 h; how it was run: as §1
MDA-MB-231 = experiment: Growth inhibition of human MDA-MB-231 cells after 48 hrs by sulforhodamine B assay; conditions: MDA-MB-231, 48 h; how it was run: as §1
[6] = Growth inhibition of human Hs 578T cells after 48 hrs by sulforhodamine B assay; how it was run: as §1
MDA-MB-435 = experiment: Growth inhibition of human MDA-MB-435 cells after 48 hrs by sulforhodamine B assay; conditions: MDA-MB-435, 48 h; how it was run: as §1
MCF7 [7] = experiment: Growth inhibition of human MCF7 cells after 48 hrs by sulforhodamine B assay; conditions: MCF7, 48 h; how it was run: as §1
[8] = read-out: pLC50 (the source's name) (converted)

COc1cc(CNc2nc3cc(N)cc(N)c3nc2-c2ccccc2)cc(OC)c1OC
growth at 100 µM (NCI-H460 [1]): 7% | growth at 100 µM (MCF7 [2]): 0% | growth at 100 µM (SF-268 [3]): 15% | GI50 (HOP-62): 17 µM | LC50 (HOP-62): > 50.1 µM | TGI (HOP-62; read-out: pTGI (converted)): > 50.1 µM | GI50 (NCI-H322M): 3.02 µM | LC50 (NCI-H322M): > 50.1 µM | TGI (NCI-H322M; read-out: pTGI (converted)): 15.8 µM | GI50 (NCI-H460 [4]): 1.51 µM | LC50 (50% net cell kill) (NCI-H460 [4]): > 50.1 µM | TGI (NCI-H460 [4]; read-out: pTGI (converted)): > 50.1 µM | GI50 (NCI-H522): > 50.1 µM | LC50 (NCI-H522): > 50.1 µM | TGI (NCI-H522; read-out: pTGI (converted)): > 50.1 µM | GI50 (COLO 205): 3.8 µM | LC50 (50% net cell kill) (COLO 205): > 50.1 µM | TGI (COLO 205; read-out: pTGI (converted)): > 50.1 µM | GI50 (KM12): 0.479 µM | LC50 (50% net cell kill) (KM12): > 50.1 µM | TGI (KM12; read-out: pTGI (converted)): 10.2 µM | GI50 (SF-268 [5]): 2.95 µM | LC50 (SF-268 [5]): 49 µM | TGI (SF-268 [5]; read-out: pTGI (converted)): 14.1 µM | GI50 (SF-295): 1.66 µM | LC50 (50% net cell kill) (SF-295): 37.2 µM | TGI (SF-295; read-out: pTGI (converted)): 5.62 µM | GI50 (SNB-19): 7.24 µM | LC50 (SNB-19): > 50.1 µM | TGI (SNB-19; read-out: pTGI (converted)): 20.9 µM | GI50 (U-251): 1.74 µM | LC50 (50% net cell kill) (U-251): 30.2 µM | TGI (U-251; read-out: pTGI (converted)): 6.31 µM | GI50 (SK-MEL-5): 0.724 µM | CC50 (SK-MEL-5; [8]): 29.5 µM | TGI (SK-MEL-5; read-out: pTGI (converted)): 7.76 µM | GI50 (UACC-257): 3.47 µM | CC50 (UACC-257; [8]): 27.5 µM | TGI (UACC-257; read-out: pTGI (converted)): 10.7 µM | GI50 (IGROV-1): 9.12 µM | CC50 (IGROV-1; [8]): > 50.1 µM | TGI (IGROV-1; read-out: pTGI (converted)): > 50.1 µM | GI50 (OVCAR-3): 1.15 µM | CC50 (OVCAR-3; [8]): 18.2 µM | TGI (OVCAR-3; read-out: pTGI (converted)): 3.39 µM | GI50 (OVCAR-5): 21.4 µM | CC50 (OVCAR-5; [8]): > 50.1 µM | TGI (OVCAR-5; read-out: pTGI (converted)): > 50.1 µM | GI50 (OVCAR-8): 6.92 µM | CC50 (OVCAR-8; [8]): 31.6 µM | TGI (OVCAR-8; read-out: pTGI (converted)): 14.8 µM | GI50 (SK-OV-3): 5.37 µM | CC50 (SK-OV-3; [8]): 36.3 µM | TGI (SK-OV-3; read-out: pTGI (converted)): 13.8 µM | GI50 (786-0): 15.5 µM | CC50 (786-0; [8]): > 50.1 µM | TGI (786-0; read-out: pTGI (converted)): > 50.1 µM | GI50 (CAKI-1): 1.91 µM | CC50 (CAKI-1; [8]): 31.6 µM | TGI (CAKI-1; read-out: pTGI (converted)): 8.71 µM | GI50 (TK-10): 6.31 µM | CC50 (TK-10; [8]): > 50.1 µM | TGI (TK-10; read-out: pTGI (converted)): 17.8 µM | GI50 (UO-31): 11.2 µM | CC50 (UO-31; [8]): > 50.1 µM | TGI (UO-31; read-out: pTGI (converted)): > 50.1 µM | GI50 (PC-3): 2.19 µM | CC50 (PC-3; [8]): > 50.1 µM | TGI (PC-3; read-out: pTGI (converted)): > 50.1 µM | GI50 (MDA-MB-231): 7.24 µM | CC50 (MDA-MB-231; [8]): 31.6 µM | TGI (MDA-MB-231; read-out: pTGI (converted)): 15.1 µM | GI50 [6]: 3.02 µM | CC50 [6, 8]: > 50.1 µM | TGI ([6]; read-out: pTGI (converted)): 33.1 µM | GI50 (MDA-MB-435): 0.229 µM | CC50 (MDA-MB-435; [8]): 2.88 µM | TGI (MDA-MB-435; read-out: pTGI (converted)): 0.912 µM | GI50 (MCF7 [7]): 1.55 µM | CC50 (MCF7 [7]; [8]): > 50.1 µM | TGI (MCF7 [7]; read-out: pTGI (converted)): > 50.1 µM
